# Measurements reported in ChEMBL document CHEMBL2331541, “Small molecule antivirulents targeting the iron-regulated heme oxygenase (HemO) of P. aeruginosa” (J Med Chem, 2013).
# Active and inactive are the calls of the source. The rule behind the calls is not given here.
# Experiments:
# [1] = test system: Pseudomonas aeruginosa; assay: Antimicrobial activity against Pseudomonas aeruginosa PAO1; assay type: functional
# How it was run: (§1)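 Strains grown from single colony 8 h at 37 °C in LB, diluted to OD600 0.05, incubated in LB alone or with 250−1500 μM compound. OD600 read at 6, 12 and 24 h, blank with matching inhibitor concentration subtracted. MIC50 averaged from three separate experiments.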
# [2] = test system: Pseudomonas aeruginosa; assay: Antimicrobial activity against Pseudomonas aeruginosa FRD1; assay type: functional; how it was run: as §1
# [3] = test system: Pseudomonas aeruginosa; assay: Antimicrobial activity against Pseudomonas aeruginosa WR5; assay type: functional; how it was run: as §1
# [4] = Binding affinity to Pseudomonas aeruginosa apo Heme oxygenase expressed in Escherichia coli BL21(DE3) assessed as decrease in tryptophan fluorescence
# How it was run: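 Apo-HemO held at 1 μM in 20 mM Tris-HCl (pH 7.5), titrated with inhibitor 0.05−500 μM. Excitation 295 nm, emission scanned 300−500 nm; fluorescence decrease at 330 nm used in 1/ΔA vs 1/[I] reciprocal plot, slope giving KD. Mean of three separate experiments.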
# [5] = test system: Pseudomonas aeruginosa; assay: Binding affinity to Pseudomonas aeruginosa apo Heme oxygenase expressed in Escherichia coli BL21(DE3) after 4 hrs by STD-NMR analysis
# How it was run: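 STD-NMR at 25 °C, 500 MHz: inhibitor-saturated solution (50 mM sodium phosphate, 100 mM NaCl, D2O, pH 7.4, stood about 4 h, centrifuged) mixed with 3−4 μM HemO; inhibitor about 5 mM by TSP reference. Selective saturation 2 s via 50 ms Gaussian pulses; repeated with 10 s interscan delay. Strongest-saturated proton set to 100%.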
# [6] = test system: Pseudomonas aeruginosa; assay: Antimicrobial activity against Pseudomonas aeruginosa PAO1 infected in Caenorhabditis elegans glp-4(bn2) assessed as reduction in CFU at 250 ug/ml by serial dilution method; assay type: functional, organism-based
# How it was run: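 Infected worms (PAO1, 12 h on PGS agar) moved to E. coli OP50 plates with inhibitor; at 24, 48, 72 and 96 h, 10 live worms washed three times in M9 with 1 mM sodium azide, disrupted with 1.0 mm silicon carbide beads by vortexing 1 min, debris pelleted, lysate serially diluted and plated on PIA for cfu. Uninfected and untreated infected worms as controls.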
# [7] = test system: Pseudomonas aeruginosa; assay: Binding affinity to Pseudomonas aeruginosa apo Heme oxygenase expressed in Escherichia coli BL21(DE3) assessed as shift in specific resonance at 4.2 mM after 2 hrs by chemical shift NMR analysis
# How it was run: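 15N-labeled apo-HemO at 1.2 mM (50 mM phosphate, 100 mM KCl, 95% H2O/5% D2O) with inhibitor at 0, 0.7, 1.05, 2.1 or 4.2 mM; inhibitor dissolved into protein 2 h at room temperature, centrifuged. 1H−15N TROSY-HSQC at 25 °C; combined shift Δppm = sqrt(ΔδHN² + (0.2·ΔδN)²).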
# [8] = test system: Pseudomonas aeruginosa; assay: Antimicrobial activity against Pseudomonas aeruginosa PAO1 infected in Caenorhabditis elegans glp-4(bn2) assessed as increase in host lifespan at 250 ug/ml; assay type: functional, organism-based
# How it was run: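 Synchronized glp-4(bn2) young adults (30) exposed 12 h to P. aeruginosa PAO1 lawn on PGS agar (peptone, NaCl, glucose, 0.15 M sorbitol), washed in M9, reseeded on E. coli OP50 PGS-agar plates containing inhibitor. Viability scored daily; death taken as no response to touch. Average of three experiments.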
Compound,MIC50 [1] [µg/mL],MIC50 [2] [µg/mL],MIC50 [3] [µg/mL],Kd [4] [µM],Activity [5],Activity [6],Activity [7],Activity [8]
O=C(O)/C=C/C(=O)Nc1ccc(Oc2ccccc2)cc1,1000,750,800,29.3,–,–,–,–
CN(C)c1ccc(/C=N/NC(=N)N)cc1,250,190,210,31.2,Active,Active,Active,Active
O=C(O)/C=C/C(=O)Nc1ccc(Nc2ccccc2)cc1,1200,950,1100,18.4,Active,–,Active,Active
